# Laboratory results: paper PMC11645202 (Bioorganic & medicinal chemistry, 2024)
# Where two headings read alike, the source gives them in different places. Marks after values point to notes of the source that are not given here.
# Key:
# [1] = tested on: MCF-7 human breast carcinoma cells; settings: read-out: MCF-7 IC50; inhibition of growth; cited from earlier work
# [2] = tested on: tubulin; settings: compound 5 μM, cited from earlier work
# [3] = tested on: A-10 cells; experiment: Cellular microtubule loss by indirect immunofluorescence; format: cell-based; settings: 20 μM compound 8c; 15 μM compound 13; 2.5 μM compound 18 (Figure 5)
# [4] = tested on: MCF-7 human breast carcinoma cells; experiment: MCF-7 cell proliferation assay; format: cell-based
# How it was run: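 MCF-7 human breast carcinoma cells grown 24 h without drug, then 48 h with varying concentrations of test compound. Growth read as total cell protein by sulforhodamine B staining; IC50 taken as concentration inhibiting cell growth.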
# [5] = tested on: pancreatic cancer cells (MiaPaca-2); experiment: Cytotoxicity in pancreatic cancer cells, Promega CellTiter assay kit; format: cell-based
# [6] = tested on: colon cancer cell line HCT-16; experiment: Cytotoxicity in colon cancer cells, Promega CellTiter assay kit; format: cell-based
# [7] = tested on: tubulin; experiment: Inhibition of tubulin polymerization; format: biochemical; settings: for IC50: read-out: Tubulin Assembly IC50, tubulin at 10 μM
# [8] = tested on: A-10 cells; settings: read-out: A-10 EC50 (cellular microtubule loss); cited from earlier work
smiles,measurement,setting,value
"COc1ccc(C(=O)c2cc(OC)c(OC)c(OC)c2)cc1O [Phenstatin, reference compound]",IC50,[1],440 ± 70 nM
same,[3H]Colchicine Binding inhibition,[2],86^f %
"COc1ccc(C(=O)c2cc(OC)c(OC)c(OC)c2)cc1B(O)O [Compound 18, [2-Methoxy-5-(3,4,5-trimethoxybenzoyl)phenyl]boronic acid]",effects on interphase microtubules in A-10 cells,[3],disrupted microtubules and loss of the microtubule network
same,cytotoxicity in MCF-7 cells (in words),[4],mid-nanomolar cytotoxicity
same,activity in MiaPaca-2 (in words),[5],potency comparable to that of CA-4 and phenstatin
"COc1cc(C(=O)c2cnc(OC)c(B(O)O)c2)cc(OC)c1OC [Compound 22, [2-Methoxy-5-(3,4,5-trimethoxybenzoyl)pyridin-3-yl]boronic acid]",activity in HCT-16 (in words),[6],dramatically reduced activity
same,activity in MiaPaca-2 (in words),[5],dramatically reduced activity
same,IC50,[7],> 40000 nM
same,activity (in words),[7]; tubulin-based assays,no activity
"COc1ccc(/C=C\c2cc(OC)c(OC)c(OC)c2)cc1O [CA-4, Combretastatin A-4]",IC50,[1],32 ± 20 nM
same,EC50,[8],< 25 nM
"COc1cc(/C=C\c2cnc(OC)c(B(O)O)c2)cc(OC)c1OC [Compound 13, {2-Methoxy-5-[(Z)-2-(3,4,5-trimethoxyphenyl)vinyl]pyridin-3-yl}boronic acid]",effects on interphase microtubules in A-10 cells,[3],disrupted microtubules and loss of the microtubule network
same,cytotoxicity in MCF-7 cells (in words),[4],mid-nanomolar cytotoxicity
same,lower activity compared to 1 in inhibition of MCF-7 cell proliferation,[4]; relative to compound 1,23 fold
same,IC50,"[6]; HCT16, read-out: IC50 in HCT-16",< 5000 nM
same,lower potency compared to 1 in inhibiting tubulin polymerization,[7]; relative to compound 1,20 fold
COc1ccc(/C=C\c2cc(OC)c(OC)c(OC)c2)cc1B(O)O [Compound 1],IC50,[1],17 ± 5 nM
same,[3H]Colchicine Binding inhibition,"[2]; tubulin 1 μM, [3H]colchicine 5 μM",79 ± 2^e %
"COc1cc(/C=C\c2ccc(B(O)O)cc2)cc(OC)c1OC [Compound 8c, {4-[(Z)-2-(3,4,5-trimethoxyphenyl)vinyl]phenyl}boronic acid]",effects on interphase microtubules in A-10 cells,[3],disrupted microtubules and loss of the microtubule network
"COc1cc(/C=C\c2ccccc2B(O)O)cc(OC)c1OC [Compound 8a, {2-[(Z)-2-(3,4,5-trimethoxyphenyl)vinyl]phenyl}boronic acid]",activity in MiaPaca-2 (in words),[5],potency comparable to that of CA-4 and phenstatin
same,IC50,[7],> 40000 nM
